# Measurements from ChEMBL document CHEMBL1128739, “Structure-activity relationships in the 8-amino-6,7,8,9-tetrahydro-3H-benz[e]indole ring system. 2. Effects of 8-amino nitrogen substitution on serotonin receptor binding and pharmacology” (J Med Chem, 1995).
# Activity calls are given as the source filed them. The rule behind the calls is not given here.
# Key:
# [1] = biological target: T1, 5-hydroxytryptamine receptor 1B (Homo sapiens, UniProt P28222); test: In vitro binding affinity against cloned mammalian 5-hydroxytryptamine 1D receptor beta expressed in CHO cells, by using [3H]5-HT as radioligand; assay type: cell-based
# In short: (§1)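 Membranes from CHO cells stably expressing the cloned receptor, made by mechanical disruption in ice-cold Tris/EDTA/EGTA pH 7.4 and differential centrifugation. [3H]serotonin at 1.7 nM in 50 mM Tris, 5 mM MgCl2, 0.1% ascorbic acid, pH 7.4. 11 drug concentrations in duplicate, 1 h at room temperature protected from light, then filtration. Excess serotonin defines nonspecific binding. One-site IC50 fit, Ki by Cheng-Prusoff.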
# [2] = test system: Rattus norvegicus; test: In vivo changes in different brain area levels of 5-HTP in reserpinized rat corpus striatum.; assay type: functional
# In short: (§2)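 Male Sprague-Dawley rats (200-300 g) pretreated with reserpine 5 mg/kg sc 18 h before. Injection volume 5 mL/kg at neutral pH. Brain-region 5-HTP measured by HPLC with electrochemical detection. Dose-response curves used four to six doses, n = 4.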
# [3] = test system: Rattus norvegicus; test: The compound was tested in vivo for biochemical effect against the changes in different brain area levels of DOPA in reserpinized rat hemispheres (mainly cortex)at doest 12.5 umol/kg; Inactive; assay type: functional, organism-based
# [4] = test system: Rattus norvegicus; test: The compound was tested in vivo for biochemical effect against the changes in different brain area levels of DOPA in reserpinized rat limbic system at dose 12.5 umol/kg; Partial effect; assay type: functional, organism-based
# [5] = test system: Rattus norvegicus; test: In vivo for biochemical effect against brain area levels of 5-HTP in reserpinized rat hemispheres (mainly cortex).; assay type: functional
# In short: (§3)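 Male Sprague-Dawley rats (200-300 g) pretreated with reserpine 5 mg/kg sc 18 h before. Injection volume 5 mL/kg, test solutions at neutral pH. DOPA and 5-HTP in limbic system, striatum and hemispheres measured by HPLC with electrochemical detection. Dose-response curves from four to six dose levels (n = 4) per brain area.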
# [6] = biological target: T2, D(2) dopamine receptor (Rattus norvegicus, UniProt P61169); test: In vitro binding affinity against cloned mammalian Dopamine receptor D2 expressed in CHO cells using [3H]U-86170 as radioligand; assay type: cell-based; conditions: read-out: Ki
# In short: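 Membranes from CHO cells (20-60 μg protein) in 20 mM HEPES, 10 mM MgSO4, pH 7.4. Nonspecific binding defined with excess haloperidol. 11 concentrations, each in duplicate. Incubated 1 h at room temperature, then filtered and counted. IC50 from a one-site competition fit, converted to Ki by Cheng-Prusoff.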
# [7] = biological target: 5-hydroxytryptamine receptor 1D (Homo sapiens, UniProt P28221); test: In vitro binding affinity against cloned mammalian 5-hydroxytryptamine 1D receptor alpha expressed in CHO cells, by using [3H]5-HT as radioligand; assay type: cell-based
# In short: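 Competition binding on CHO-cell membranes (20-60 μg protein) in 50 mM Tris, 5 mM MgCl2, 0.1% ascorbic acid, pH 7.4. Nonspecific binding defined with excess serotonin. 11 drug concentrations, each in duplicate. Incubated 1 h at room temperature, protected from light, then filtered and scintillation counted. IC50 taken from a one-site fit; Ki by Cheng-Prusoff.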
# [8] = test system: Rattus norvegicus; test: The compound was tested in vivo for biochemical effect against the changes in different brain area levels of DOPA in reserpinized rat corpus striatum at dose 12.5 umol/kg; Partial effect; assay type: functional, organism-based
# [9] = biological target: D(3) dopamine receptor (Rattus norvegicus, UniProt P19020); test: In vitro binding affinity against cloned mammalian Dopamine receptor D3 expressed in CHO cells by, using [3H]-spiperone as radioligand; assay type: cell-based; conditions: read-out: Ki
# [10] = test system: Rattus norvegicus; test: The compound was tested in vivo for biochemical effect against the changes in different brain area levels of DOPA in reserpinized rat hemispheres (mainly cortex)at does 25 uM/kg; Inactive; assay type: functional, organism-based
# [11] = test system: Rattus norvegicus; test: The compound was tested in vivo for biochemical effect against the changes in different brain area levels of DOPA in reserpinized rat limbic system at dose 25 uM/kg; Inactive; assay type: functional, organism-based
# [12] = test system: Rattus norvegicus; test: The compound was tested in vivo for biochemical effect against the changes in different brain area levels of 5-HTP in reserpinized rat corpus striatum at dose 25 uM/kg; Inactive; assay type: functional, organism-based
# [13] = test system: Rattus norvegicus; test: The compound was tested in vivo for biochemical effect against the changes in different brain area levels of DOPA in reserpinized rat corpus striatum at dose 25 uM/kg; Inactive; assay type: functional, organism-based
# [14] = test system: Rattus norvegicus; test: The compound was tested in vivo for biochemical effect against the changes in different brain area levels of 5-HTP in reserpinized rat hemispheres (mainly cortex)at dose 25 uM/kg; Inactive; assay type: functional, organism-based
# [15] = test system: Rattus norvegicus; test: The compound was tested in vivo for biochemical effect against the changes in different brain area levels of 5-HTP in reserpinized rat limbic system at dose 25 uM/kg; Inactive; assay type: functional, organism-based
# [16] = test system: Rattus norvegicus; test: In vivo changes in different brain area levels of 5-HTP in reserpinized rat limbic system.; assay type: functional; in short: as §2
# [17] = test system: Rattus norvegicus; test: The compound was tested in vivo for biochemical effect against the changes in different brain area levels of DOPA in reserpinized rat limbic system at dose 12.5 uM/kg; Partial effect; assay type: functional, organism-based; in short: as §3
# [18] = test system: Rattus norvegicus; test: The compound was tested in vivo for biochemical effect against the changes in different brain area levels of DOPA in reserpinized rat corpus striatum at dose 12.5 uM/kg; Partial effect; assay type: functional, organism-based; in short: as §3
# [19] = test system: Rattus norvegicus; test: The compound was tested in vivo for biochemical effect against the changes in different brain area levels of DOPA in reserpinized rat hemispheres (mainly cortex) at dose 12.5 uM/kg; Inactive; assay type: functional, organism-based; in short: as §3
# [20] = test system: Rattus norvegicus; test: The compound was tested in vivo for biochemical effect against the changes in different brain area levels of DOPA in reserpinized rat hemispheres (mainly cortex)at dose 12.5 uM/kg; inactive; assay type: functional, organism-based; in short: as §3
# [21] = test system: Rattus norvegicus; test: The compound was tested in vivo for biochemical effect against the changes in different brain area levels of DOPA in reserpinized rat limbic system at dose 12.5 uM/kg; inactive; assay type: functional, organism-based; in short: as §3
# [22] = test system: Rattus norvegicus; test: The compound was tested in vivo for biochemical effect against the changes in different brain area levels of DOPA in reserpinized rat corpus striatum at dose 12.5 uM/kg; inactive; assay type: functional, organism-based; in short: as §3
# [23] = test system: Rattus norvegicus; test: The compound was tested in vivo for biochemical effect against the changes in different brain area levels of DOPA in reserpinized rat hemispheres (mainly cortex)at does 12.5 uM/kg; inactive; assay type: functional, organism-based; in short: as §3
# [24] = biological target: T1, 5-hydroxytryptamine receptor 1B; test: The compound was tested in vitro for binding affinity against cloned mammalian 5-hydroxytryptamine 1D receptor beta expressed in CHO cells, by using [3H]5-HT as radioligand; assay type: cell-based; design: concentration or dose not given beside the values; conditions: concentration not given here; in short: as §1
# [25] = test system: Rattus norvegicus; test: The compound was tested in vivo for biochemical effect against the changes in different brain area levels of DOPA in reserpinized rat corpus striatum; assay type: functional; in short: as §3
# [26] = biological target: T2, D(2) dopamine receptor; test: Binding affinity rat Dopamine receptor D2 expressed in CHO-K1 cells by [3H]U-86170 displacement.; assay type: cell-based
# [27] = test system: Rattus norvegicus; test: The compound was tested in vivo for biochemical effect against the changes in different brain area levels of DOPA in reserpinized rat limbic system at dose 50 uM/kg; Inactive; assay type: functional, organism-based
# [28] = test system: Rattus norvegicus; test: The compound was tested in vivo for biochemical effect against the changes in different brain area levels of DOPA in reserpinized rat corpus striatum at dose 50 uM/kg; Inactive; assay type: functional, organism-based; in short: as §3
# [29] = test system: Rattus norvegicus; test: The compound was tested in vivo for biochemical effect against the changes in different brain area levels of DOPA in reserpinized rat hemispheres (mainly cortex)at dose 50 uM/kg; Inactive; assay type: functional, organism-based
# [30] = test system: Rattus norvegicus; test: The compound was tested in vivo for biochemical effect against the changes in different brain area levels of DOPA in reserpinized rat limbic system; assay type: functional
# In short: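 Rats (male Sprague-Dawley, 200-300 g) received reserpine 5 mg/kg sc 18 h before. Injections 5 mL/kg at neutral pH. DOPA accumulation measured by HPLC with electrochemical detection as an index of DA or NE synthesis rate. Four to six dose levels, n = 4. ED50 from a sigmoidal fit.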
# [31] = test system: Rattus norvegicus; test: The compound was tested in vivo for biochemical effect against the changes in different brain area levels of DOPA in reserpinized rat hemispheres (mainly cortex)at dose 50 uM/kg; inactive; assay type: functional, organism-based
# 5-hydroxytryptamine receptor 1D, sequence (P28221 whole entry): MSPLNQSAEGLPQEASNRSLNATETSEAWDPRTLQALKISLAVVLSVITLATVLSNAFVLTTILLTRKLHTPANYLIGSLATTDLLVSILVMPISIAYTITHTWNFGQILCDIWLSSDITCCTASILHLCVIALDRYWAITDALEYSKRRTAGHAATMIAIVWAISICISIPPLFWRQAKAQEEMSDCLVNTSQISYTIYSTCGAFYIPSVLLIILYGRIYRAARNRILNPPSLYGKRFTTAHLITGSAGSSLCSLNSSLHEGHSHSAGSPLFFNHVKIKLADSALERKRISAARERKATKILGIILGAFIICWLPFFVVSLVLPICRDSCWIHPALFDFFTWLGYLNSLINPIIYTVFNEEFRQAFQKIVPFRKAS
# T1 sequence (P28222 whole entry): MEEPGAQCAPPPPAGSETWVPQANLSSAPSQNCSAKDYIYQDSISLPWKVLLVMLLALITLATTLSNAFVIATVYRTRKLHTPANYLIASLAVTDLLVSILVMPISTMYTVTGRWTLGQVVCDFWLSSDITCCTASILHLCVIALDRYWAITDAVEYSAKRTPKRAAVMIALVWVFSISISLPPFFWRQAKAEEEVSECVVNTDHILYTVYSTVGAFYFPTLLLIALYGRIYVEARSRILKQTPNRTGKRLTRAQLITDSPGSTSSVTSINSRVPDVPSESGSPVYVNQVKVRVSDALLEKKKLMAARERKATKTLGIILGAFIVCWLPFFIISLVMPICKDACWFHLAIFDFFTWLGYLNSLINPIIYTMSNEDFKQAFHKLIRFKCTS
# D(3) dopamine receptor, sequence (P19020 whole entry): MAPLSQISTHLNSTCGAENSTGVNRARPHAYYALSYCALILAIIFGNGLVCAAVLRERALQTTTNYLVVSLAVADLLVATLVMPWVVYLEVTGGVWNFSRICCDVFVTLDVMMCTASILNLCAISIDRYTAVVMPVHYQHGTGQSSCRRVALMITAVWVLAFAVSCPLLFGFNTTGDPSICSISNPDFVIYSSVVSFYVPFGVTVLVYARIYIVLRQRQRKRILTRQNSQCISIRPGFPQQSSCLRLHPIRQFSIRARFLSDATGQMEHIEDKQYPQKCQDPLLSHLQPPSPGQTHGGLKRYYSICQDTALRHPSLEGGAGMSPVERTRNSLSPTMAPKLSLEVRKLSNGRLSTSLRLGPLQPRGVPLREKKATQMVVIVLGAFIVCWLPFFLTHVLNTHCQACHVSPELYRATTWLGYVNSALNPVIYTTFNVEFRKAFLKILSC
# T2 sequence (P61169 whole entry): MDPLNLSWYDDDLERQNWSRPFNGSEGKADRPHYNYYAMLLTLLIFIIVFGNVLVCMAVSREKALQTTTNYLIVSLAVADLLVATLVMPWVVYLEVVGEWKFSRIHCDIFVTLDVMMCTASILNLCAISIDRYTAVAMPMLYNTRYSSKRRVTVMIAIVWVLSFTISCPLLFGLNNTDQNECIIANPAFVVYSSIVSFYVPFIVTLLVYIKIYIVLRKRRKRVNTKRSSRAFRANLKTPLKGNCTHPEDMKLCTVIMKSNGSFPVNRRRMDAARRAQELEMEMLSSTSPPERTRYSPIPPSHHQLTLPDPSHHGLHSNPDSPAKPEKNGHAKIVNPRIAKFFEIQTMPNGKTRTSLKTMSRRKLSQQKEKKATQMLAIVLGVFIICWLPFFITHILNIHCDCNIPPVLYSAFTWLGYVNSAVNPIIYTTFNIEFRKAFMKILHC
SMILES,Ki [1],Ki [6],Ki [7],Ki [9],ED50 [2],ED50 [5],ED50 [16],also measured
CN(C)[C@@H]1CCc2ccc3[nH]cc(C=O)c3c2C1,20 nM,13 nM,–,265 nM,0.95 µmol/kg,0.56 µmol/kg,2.9 µmol/kg,ED50 [17]: Weak activity; ED50 [18]: Weak activity; ED50 [19]: inactive
CCCN(CC(C)C)[C@@H]1CCc2ccc3[nH]ccc3c2C1,219 nM,5.7 nM,35 nM,18 nM,1.23 µmol/kg,3.59 µmol/kg,1.8 µmol/kg,ED50 [20]: inactive; ED50 [21]: inactive; ED50 [22]: inactive
C=CCN(CCC)C1CCc2ccc3[nH]ccc3c2C1 (stereo unspecified),–,–,35 nM,77 nM,0.18 µmol/kg,–,–,ED50 [23]: inactive; inhibition [24]: < 45%; ED50 [25]: 0.97 µmol/kg; ED50 [21]: inactive; Ki [26]: 42 nM

# Second part, led by results:
Ki [1],Ki [6],Ki [7],Ki [9],SMILES,ED50 [2],ED50 [5],ED50 [16],also measured
14 nM,5.8 nM,0.9 nM,19 nM,CCCN(CCCc1ccccc1)[C@@H]1CCc2ccc3[nH]cc(C=O)c3c2C1,0.43 µmol/kg,0.75 µmol/kg,–,ED50 [3]: inactive; ED50 [4]: Weak activity; ED50 [8]: Weak activity
1620 nM,859 nM,250 nM,1270 nM,CCCN(CCCCN1C(=O)CC(C)(C)CC1=O)[C@H]1CCc2ccc3[nH]cc(C=O)c3c2C1,–,–,–,ED50 [10]: inactive; ED50 [11]: inactive; ED50 [12]: inactive; ED50 [13]: inactive; ED50 [14]: inactive; ED50 [15]: inactive
187 nM,28 nM,5.1 nM,159 nM,CCCN(CCCOc1cccc(Cl)c1)C1CCc2ccc3[nH]cc(C=O)c3c2C1 (stereo unspecified),4.01 µmol/kg,5.12 µmol/kg,4.79 µmol/kg,ED50 [27]: inactive; ED50 [28]: inactive; ED50 [29]: inactive
4610 nM,–,192 nM,43 nM,CCCN(Cc1ccccc1)C1CCc2ccc3[nH]ccc3c2C1 (stereo unspecified),6.87 µmol/kg,6.72 µmol/kg,7.58 µmol/kg,ED50 [30]: 8.1 µmol/kg; ED50 [25]: 8.77 µmol/kg; Ki [26]: 22 nM; ED50 [31]: inactive
